# Test results taken from ChEMBL document CHEMBL4184173, “Synthesis and in vitro evaluations of 6-(hetero)-aryl-imidazo[1,2-b]pyridazine-3-sulfonamide's as an inhibitor of TNF-α production” (Bioorg Med Chem Lett, 2018).
# Tested on: PBMC
# Experiment: Cytotoxicity against human PBMC by MTS assay
# Assay type: cell-based
# Outline: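 Cells from the LPS-stimulated hPBMC assay were given MTS-[…] reagent and incubated 5-6 h until absorbance reached 0.5. Read at 490 nm. Percent cytotoxicity was calculated from mean absorbance relative to the 0.5% DMSO vehicle control.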
row,Compound,IC50 [µM]
1,CS(=O)(=O)c1ccc(-c2ccc3ncc(S(=O)(=O)N4CCC(C#N)(c5ccccc5)CC4)n3n2)cc1,> 30
2,N#CC1(c2ccccc2)CCN(S(=O)(=O)c2cnc3ccc(Cl)nn23)CC1,> 30
3,O=S(=O)(c1cnc2ccc(-c3cncc(F)c3)nn12)N1CCN(c2ccccn2)CC1,> 30
4,CS(=O)(=O)c1ccc(-c2ccc3ncc(S(=O)(=O)NCC4CCCO4)n3n2)cc1 (centres undefined),> 30
5,O=S(=O)(NCC1CCCO1)c1cnc2ccc(-c3cncc(C(F)(F)F)c3)nn12 (centres undefined),> 30
6,COc1cccc(CNS(=O)(=O)c2cnc3ccc(-c4cncc(C(F)(F)F)c4)nn23)c1,> 30
7,COc1cccc(CNS(=O)(=O)c2cnc3ccc(-c4ccc(OC)nc4)nn23)c1,> 30
8,O=S(=O)(c1cnc2ccc(-c3cccnc3)nn12)N1CCN(c2ccccn2)CC1,> 30
9,O=S(=O)(NCC1CCCO1)c1cnc2ccc(-c3cccnc3)nn12 (centres undefined),> 30
10,N#CC1(c2ccccc2)CCN(S(=O)(=O)c2cnc3ccc(-c4cncc(F)c4)nn23)CC1,> 30
11,O=S(=O)(NCC1CCCO1)c1cnc2ccc(-c3cncc(F)c3)nn12 (centres undefined),> 30
12,NS(=O)(=O)c1cnc2ccc(Cl)nn12,> 30
13,N#CC1(c2ccccc2)CCN(S(=O)(=O)c2cnc3ccc(-c4cccnc4)nn23)CC1,> 30
14,O=S(=O)(c1cnc2ccc(Cl)nn12)N1CCN(c2ccccc2)CC1,> 30
15,O=S(=O)(c1cnc2ccc(Cl)nn12)N1CCN(Cc2ccccc2)CC1,> 30
16,COc1cccc(CNS(=O)(=O)c2cnc3ccc(-c4ccc(S(C)(=O)=O)cc4)nn23)c1,> 30
17,CCN1CCN(S(=O)(=O)c2cnc3ccc(-c4ccc(OC)cc4)nn23)CC1,> 30
18,CCN1CCN(S(=O)(=O)c2cnc3ccc(-c4ccc(OC)nc4)nn23)CC1,> 30
19,O=S(=O)(c1cnc2ccc(-c3cncc(C(F)(F)F)c3)nn12)N1CCN(c2ccccn2)CC1,> 30
20,COc1ccc(-c2ccc3ncc(S(=O)(=O)NCC4CCCO4)n3n2)cc1 (centres undefined),> 30
21,COc1ccc(-c2ccc3ncc(S(=O)(=O)NCC4CCCO4)n3n2)cn1 (centres undefined),> 30

row,Compound,IC50 [µM]
1,N#CC1(c2ccccc2)CCN(S(=O)(=O)c2cnc3ccc(-c4cncc(C(F)(F)F)c4)nn23)CC1,> 30
2,Nc1ncc(-c2ccc3ncc(S(=O)(=O)N4CCN(c5ccccn5)CC4)n3n2)cc1C(F)(F)F,> 30
3,CCN1CCN(S(=O)(=O)c2cnc3ccc(-c4cncc(F)c4)nn23)CC1,> 30
4,COc1cccc(CNS(=O)(=O)c2cnc3ccc(-c4cncc(F)c4)nn23)c1,> 30
5,O=S(=O)(c1cnc2ccc(Cl)nn12)N1CCN(c2ccccn2)CC1,> 30
6,O=S(=O)(NCC1CCCO1)c1cnc2ccc(Cl)nn12 (centres undefined),> 30
7,O=S(=O)(c1cnc2ccc(-c3cccnc3)nn12)N1CCN(Cc2ccccc2)CC1,> 30
8,CCN1CCN(S(=O)(=O)c2cnc3ccc(-c4ccc(S(C)(=O)=O)cc4)nn23)CC1,> 30
9,CCN1CCN(S(=O)(=O)c2cnc3ccc(-c4cncc(C(F)(F)F)c4)nn23)CC1,> 30
10,COc1ccc(-c2ccc3ncc(S(=O)(=O)N4CCN(c5ccccn5)CC4)n3n2)cn1,> 30
11,COc1cccc(CNS(=O)(=O)c2cnc3ccc(-c4cccnc4)nn23)c1,> 30
12,COc1ccc(-c2ccc3ncc(S(=O)(=O)N4CCC(C#N)(c5ccccc5)CC4)n3n2)cc1OC,> 30
13,COc1cccc(CNS(=O)(=O)c2cnc3ccc(-c4cnc(N)c(C(F)(F)F)c4)nn23)c1,> 30
14,CS(=O)(=O)c1ccc(-c2ccc3ncc(S(=O)(=O)N4CCN(Cc5ccccc5)CC4)n3n2)cc1,> 30
15,CS(=O)(=O)c1ccc(-c2ccc3ncc(S(=O)(=O)N4CCN(c5ccccn5)CC4)n3n2)cc1,> 30
16,Nc1ncc(-c2ccc3ncc(S(N)(=O)=O)n3n2)cc1C(F)(F)F,> 30
17,CCN1CCN(S(=O)(=O)c2cnc3ccc(-c4cccnc4)nn23)CC1,> 30
18,CCN1CCN(S(=O)(=O)c2cnc3ccc(Cl)nn23)CC1,> 30
19,O=S(=O)(c1cnc2ccc(-c3cncc(F)c3)nn12)N1CCN(Cc2ccccc2)CC1,> 30
20,COc1cccc(CNS(=O)(=O)c2cnc3ccc(Cl)nn23)c1,> 30
21,COc1ccc(C2CNC(=O)C2)cc1OC1CCCC1 (centres undefined) [ROLIPRAM],> 30

# Target: T1, Tumor necrosis factor (Mus musculus, UniProt P06804)
# T1 sequence (P06804 whole entry): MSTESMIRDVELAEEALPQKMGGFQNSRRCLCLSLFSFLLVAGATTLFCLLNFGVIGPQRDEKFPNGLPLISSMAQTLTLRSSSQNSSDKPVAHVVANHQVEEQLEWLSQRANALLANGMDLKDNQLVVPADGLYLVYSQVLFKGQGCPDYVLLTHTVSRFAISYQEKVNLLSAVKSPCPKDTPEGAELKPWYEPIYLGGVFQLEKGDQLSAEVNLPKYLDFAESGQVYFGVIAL
# Experiment: Inhibition of mouse recombinant TNF-alpha binding to antibody preincubated for 30 mins followed by antibody addition measured after 2 hrs by ELISA
row,Compound,IC50 [µM]
1,CCCCn1cnc(CC(c2c(O)c3ccccc3oc2=O)c2c(O)c3ccccc3oc2=O)c1Cl,16.5

# Tested on: L929
# Experiment: Cytoprotective against human TNF-alpha-induced cell death in mouse L929 cells by MTT assay
# Assay type: functional, cell-based
row,Compound,IC50 [µM]
1,O=C1/C(=N/Nc2ccc(Cl)c([N+](=O)[O-])c2)C(c2ccccc2)NN1c1nc(-c2ccccc2)cs1 (centres undefined),9
